Key:
[1] = target: T1, 5-hydroxytryptamine receptor 4 (Cavia porcellus, UniProt O70528); test: Inhibition of [3H]GR-113808 binding to guinea pig striatum 5-hydroxytryptamine 4 receptor; type: tissue-based
D(2) dopamine receptor [2] = target: T2, D(2) dopamine receptor (Rattus norvegicus, UniProt P61169); test: Affinity of compound towards Dopamine receptor D2 in rat striatum using [3H]spiperone as radioligand; type: tissue-based
Outline: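 Competition binding against [3H]spiperone in rat striatal (brain synaptic) membranes. IC50 is the concentration giving 50% inhibition of specific radioligand binding, in nM, derived by linear regression (Probit analysis). Reported as mean with 95% confidence limits.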

D(2) dopamine receptor [3] = target: T2, D(2) dopamine receptor; test: Inhibition of the binding of radioligand [3H]spiperone to dopamine receptor D2 in rat brain synaptic membrane; type: cell membranes
[4] = target: T3, Serotonin 3 (5-HT3) receptor (Rattus norvegicus, UniProt P35563+Q9JJ16); test: Concentration of compound required to inhibit the binding of radioligand [3H]GR-65630 to 5-hydroxytryptamine 3 receptor in rat brain cortical membrane; type: cell membranes
T3 sequence (P35563 whole entry): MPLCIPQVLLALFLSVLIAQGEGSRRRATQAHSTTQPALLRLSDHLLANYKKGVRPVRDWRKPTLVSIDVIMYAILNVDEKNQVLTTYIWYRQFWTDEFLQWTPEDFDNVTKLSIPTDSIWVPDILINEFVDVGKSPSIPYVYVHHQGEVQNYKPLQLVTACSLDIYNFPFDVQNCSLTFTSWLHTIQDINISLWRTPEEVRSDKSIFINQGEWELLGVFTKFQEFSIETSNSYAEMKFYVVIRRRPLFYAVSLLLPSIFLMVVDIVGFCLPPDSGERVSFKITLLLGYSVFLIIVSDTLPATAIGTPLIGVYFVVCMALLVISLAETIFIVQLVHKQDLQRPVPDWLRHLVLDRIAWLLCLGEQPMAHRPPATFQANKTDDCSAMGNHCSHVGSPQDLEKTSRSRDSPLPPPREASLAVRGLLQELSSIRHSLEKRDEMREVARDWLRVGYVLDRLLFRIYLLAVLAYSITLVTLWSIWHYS
T3 sequence (Q9JJ16 whole entry): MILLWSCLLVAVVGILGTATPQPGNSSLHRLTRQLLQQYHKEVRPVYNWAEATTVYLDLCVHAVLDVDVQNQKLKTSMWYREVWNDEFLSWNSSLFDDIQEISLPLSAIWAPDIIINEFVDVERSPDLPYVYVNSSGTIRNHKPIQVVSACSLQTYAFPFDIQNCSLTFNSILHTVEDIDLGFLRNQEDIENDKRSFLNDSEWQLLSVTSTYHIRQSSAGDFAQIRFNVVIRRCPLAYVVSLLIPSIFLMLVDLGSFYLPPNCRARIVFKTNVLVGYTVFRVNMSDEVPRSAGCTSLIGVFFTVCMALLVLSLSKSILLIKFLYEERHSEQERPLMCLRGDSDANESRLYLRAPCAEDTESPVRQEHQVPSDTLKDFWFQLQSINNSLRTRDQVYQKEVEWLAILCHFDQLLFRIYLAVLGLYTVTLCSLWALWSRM
Outline: (§1)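 Displacement of [³H]GR65630 from rat cerebral cortex membranes, following an earlier [³H]quipazine binding protocol. IC50, the concentration giving 50% inhibition of specific binding, in nM by probit (linear regression) analysis. Values given as mean with 95% confidence limits.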

[5] = target: T3, Serotonin 3 (5-HT3) receptor; test: Concentration required to inhibit the binding of radioligand [3H]GR-65630 to serotonin 5-hydroxytryptamine-3 receptor (5-HT 3 receptor)in rat brain cortical membrane; type: tissue-based
Canis familiaris [6] = test: Percent inhibition of apomorphine (0.3 mg/kg) induced emesis in dogs when 1 mg/kg of compound administered perorally; type: functional; conditions: Canis lupus familiaris, route oral
Outline: (§2)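 Male beagle dogs weighing 10–16 kg, in groups of three to six, were pretreated orally with test compound. Apomorphine hydrochloride (0.3 mg/kg) was injected subcutaneously 2 h later to elicit emesis.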

[7] = target: T1, 5-hydroxytryptamine receptor 4; test: Concentration of compound required to inhibit the binding of radioligand [3H]GR-113808 to 5-hydroxytryptamine 4 receptor in guinea pig striatum; type: tissue-based
[8] = target: T1, 5-hydroxytryptamine receptor 4; test: Concentration of compound required to inhibit the binding of radioligand [3H]GR-113808 to serotonin 5-hydroxytryptamine 4 receptor in guinea-pig striatum; type: tissue-based
Canis familiaris [9] = test: Effective dose for inhibition of apomorphine (0.3 mg/kg) induced emesis in dogs when 1 mg/kg of compound administered perorally; type: functional, Canis lupus familiaris; conditions: route oral; outline: as §2
D(3) dopamine receptor [10] = target: T4, D(3) dopamine receptor (Rattus norvegicus, UniProt P19020); test: Concentration of compound required to inhibit the binding of radioligand [3H](R)-7-OH-DPAT to Dopamine receptor D3 in rat striatum; type: tissue-based
[11] = target: T3, Serotonin 3 (5-HT3) receptor; test: Inhibition of [3H]GR-65630 binding to rat cortical membrane serotonin 5-hydroxytryptamine 3 receptor
D(2) dopamine receptor [12] = target: T2, D(2) dopamine receptor; test: Affinity towards Dopamine receptor D2 in rat striatum using [3H]spiperone as radioligand; type: tissue-based
D(3) dopamine receptor [13] = target: T4, D(3) dopamine receptor; test: Concentration of compound required to inhibit the binding of radioligand [3H](R)-7-OH-DPAT to Dopamine receptor D3 in rat striatum.
D(2) dopamine receptor [14] = target: T2, D(2) dopamine receptor; test: Concentration of compound required to inhibit the binding of radioligand [3H]-spiperone to Dopamine receptor D2 in rat striatum; type: tissue-based
Outline: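 Competition binding against [³H]spiperone in rat striatum. IC50, the concentration inhibiting 50% of specific radioligand binding, in nM by probit (linear regression) analysis. Reported as mean with 95% confidence limits.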

[15] = target: T3, Serotonin 3 (5-HT3) receptor; test: Concentration of compound required to inhibit the binding of radioligand [3H]GR-65630 to serotonin 5-hydroxytryptamine 3 receptor in rat cortical membrane; type: cell membranes; outline: as §1
[16] = target: T1, 5-hydroxytryptamine receptor 4; test: Concentration of compound required to inhibit the binding of radioligand [3H]GR-113808 to 5-hydroxytryptamine 4 receptor in guinea-pig striatum; type: tissue-based
[17] = Canis lupus familiaris, read-out: ED50

T4 sequence (P19020 whole entry): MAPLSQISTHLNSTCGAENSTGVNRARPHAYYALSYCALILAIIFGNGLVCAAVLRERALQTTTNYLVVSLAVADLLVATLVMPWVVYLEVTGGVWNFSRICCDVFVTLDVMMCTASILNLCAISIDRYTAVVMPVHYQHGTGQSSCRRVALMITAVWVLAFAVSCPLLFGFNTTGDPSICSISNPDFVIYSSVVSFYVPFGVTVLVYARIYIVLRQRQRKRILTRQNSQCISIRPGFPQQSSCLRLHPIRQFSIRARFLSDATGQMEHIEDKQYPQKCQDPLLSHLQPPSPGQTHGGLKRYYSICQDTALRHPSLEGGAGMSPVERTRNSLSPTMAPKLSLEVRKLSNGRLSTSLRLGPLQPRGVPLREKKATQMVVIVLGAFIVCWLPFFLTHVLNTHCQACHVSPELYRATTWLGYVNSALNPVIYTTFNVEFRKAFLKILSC
T1 sequence (O70528 whole entry): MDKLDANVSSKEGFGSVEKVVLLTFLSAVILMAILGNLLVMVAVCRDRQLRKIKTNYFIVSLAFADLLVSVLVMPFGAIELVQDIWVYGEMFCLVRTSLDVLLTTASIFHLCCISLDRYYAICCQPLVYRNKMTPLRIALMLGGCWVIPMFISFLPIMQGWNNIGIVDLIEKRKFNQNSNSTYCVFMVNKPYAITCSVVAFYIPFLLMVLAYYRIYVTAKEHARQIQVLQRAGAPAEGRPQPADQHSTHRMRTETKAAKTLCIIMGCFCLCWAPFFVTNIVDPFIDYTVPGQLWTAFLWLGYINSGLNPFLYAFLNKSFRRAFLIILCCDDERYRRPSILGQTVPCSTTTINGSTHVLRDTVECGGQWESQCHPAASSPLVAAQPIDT
T2 sequence (P61169 whole entry): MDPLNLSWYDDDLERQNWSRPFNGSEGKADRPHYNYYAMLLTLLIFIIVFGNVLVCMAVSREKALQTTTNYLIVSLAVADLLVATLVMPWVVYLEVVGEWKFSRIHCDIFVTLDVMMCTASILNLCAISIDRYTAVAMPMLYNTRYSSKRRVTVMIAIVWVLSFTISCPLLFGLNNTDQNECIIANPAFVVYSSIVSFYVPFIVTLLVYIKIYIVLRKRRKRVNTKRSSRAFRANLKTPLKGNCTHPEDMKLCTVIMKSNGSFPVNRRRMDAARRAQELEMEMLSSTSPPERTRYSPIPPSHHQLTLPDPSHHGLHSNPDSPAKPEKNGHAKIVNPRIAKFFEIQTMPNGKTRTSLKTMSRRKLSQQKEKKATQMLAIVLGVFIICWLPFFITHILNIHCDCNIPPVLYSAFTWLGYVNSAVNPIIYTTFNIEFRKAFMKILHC

Row | Compound | Ki [1] [nM] | IC50 (D(2) dopamine receptor [3]) [nM] | IC50 [5] [nM] | inhibition in vivo at 1 mg/kg (Canis familiaris [6]) [%] | other results
1 | COc1cc(N)c(Cl)cc1C(=O)N[C@@H]1CN2CCC1CC2 | 383 | – | – | – | –
2 | COc1cc(N)c(Cl)cc1C(=O)NC1CCN(Cc2ccccc2)CC1 [CLEBOPRIDE] | 104 | – | – | – | –
3 | COc1cc(N)c(Cl)cc1C(=O)NC[C@@H]1CCN2CCC[C@@H]12 | 21 | – | – | – | Ki (D(2) dopamine receptor [2]): > 10000 nM
4 | CCN1CCN(C)CC(NC(=O)c2cnc(NC)nc2OC)C1 (stereo not drawn) | – | > 1000 | – | – | IC50 [4]: 157 nM
5 | CCN1CCN(C)CC(NC(=O)c2cc(Cl)cc3c2OCC3)C1 (stereo not drawn) | – | > 1000 | 29.9 | – | –
6 | CCN1CCN(C)CC(NC(=O)c2cc(Br)c(NC)nc2OC)C1 (stereo not drawn) | – | – | 0.97 | – | –
7 | CCNc1nc(OC)c(C(=O)NC2CN(C)CCN(CC)C2)cc1Cl (stereo not drawn) | – | – | – | 42 | –
8 | COc1cc(N)c(Cl)cc1C(=O)NC1CCN(C)CC1 | 832 | – | – | – | –
9 | CCN1CCN(C)C[C@@H](NC(=O)c2cc(Cl)c(OC)nc2NC)C1 | – | > 1000 | > 100 | – | –
10 | O=c1[nH]c2ccccc2n1CCCN1CCC(n2c(=O)[nH]c3cc(Cl)ccc32)CC1 [DOMPERIDONE] | – | – | – | – | IC50 [7]: > 1000 nM
11 | CCN1CCN(C)C[C@@H](NC(=O)c2cc(Br)c(NC)nc2OC)C1 | – | 6.88 | 1.2 | 100 | IC50 [8]: > 10000 nM; ED50 (Canis familiaris [9]; [17]): 0.12 mg/kg; IC50 (D(3) dopamine receptor [10]): 1.13 nM
12 | CCN1CCN(C)CC(NC(=O)c2cc(Br)c(N(C)C)nc2OC)C1 (stereo not drawn) | – | – | – | 83 | –
13 | CCN1CCN(C)CC(NC(=O)c2cc(Cl)cn3ccnc23)C1 (stereo not drawn) | – | > 1000 | 148 | – | –
14 | CCN1CCN(C)C[C@@H](NC(=O)c2cc(Cl)c(N)c3c2OCC3)C1 | – | 637 | 3.7 | – | –
15 | Cc1nccn1CC1CCc2c(c3ccccc3n2C)C1=O (stereo not drawn) [ONDANSETRON] | – | > 1000 | – | – | –
16 | CNc1nc(OC)c(C(=O)NC2CN(C)CCN(C3CC3)C2)cc1Br (stereo not drawn) | – | 47.1 | 0.76 | 14 | –
17 | CCOc1nc(NC)c(Cl)cc1C(=O)NC1CN(C)CCN(CC)C1 (stereo not drawn) | – | 42.9 | 0.55 | 40 | –
18 | CCOc1cc(N)c(Cl)cc1C(=O)NCC1CN(Cc2ccc(F)cc2)CCO1 (stereo not drawn) [MOSAPRIDE] | 69.9 | – | – | – | Ki [11]: 1190 nM; Ki (D(2) dopamine receptor [12]): > 10000 nM

Row | Compound | Ki [1] [nM] | IC50 (D(2) dopamine receptor [3]) [nM] | IC50 [5] [nM] | inhibition in vivo at 1 mg/kg (Canis familiaris [6]) [%] | other results
19 | CCN(CC)CCNC(=O)c1cc(Cl)c(N)cc1OC [METOCLOPRAMIDE] | 546 | – | 228 | 100 | IC50 [8]: 912 nM; Ki [11]: 210 nM; ED50 (Canis familiaris [9]; [17]): 0.45 mg/kg; IC50 (D(3) dopamine receptor [10]): 61.3 nM
20 | COc1cc(N)c(Cl)cc1C(=O)NC1CC2CCC(C1)N2C (stereo in doubt; 2) | > 1000 | – | – | – | –
21 | CCOc1nc(NC)c(Br)cc1C(=O)NC1CN(C)CCN(CC)C1 (stereo not drawn) | – | 86.4 | 1.48 | – | –
22 | CCN1CCN(C)CC(NC(=O)c2cc(Cl)cc3c2OCC(=O)N3C)C1 (stereo not drawn) | – | > 1000 | 38.7 | – | –
23 | CCN1CCN(CC)CC(NC(=O)c2cc(Cl)c(NC)nc2OC)C1 | – | 27.8 | 0.65 | 53 | –
24 | CCN1CCN(C)C[C@@H](NC(=O)c2cc(Cl)c(NC)nc2OC)C1 | – | – | – | 52 | –
25 | COc1cc(N)c(Cl)cc1C(=O)NCCN(C)Cc1ccccc1 | 867 | – | – | – | Ki [11]: > 1000 nM; Ki (D(2) dopamine receptor [12]): 24.3 nM
26 | CNc1nc(OC)c(C(=O)NC2CN(C)CCN(C)C2)cc1Cl | – | 137 | 1.3 | 20 | –
27 | CCN1CCN(CC)CC(NC(=O)c2cc(Br)c(NC)nc2OC)C1 | – | 20.9 | 0.59 | 69 | –
28 | CCN1CCN(C)C[C@@H](NC(=O)c2cc(Cl)c(NC)cc2OC)C1 | – | – | – | 100 | ED50 (Canis familiaris [9]; [17]): 0.13 mg/kg; ED50 (Canis familiaris [9]; dose 1 mg/kg): 0.13 mg/kg; IC50 (D(3) dopamine receptor [13]): 15.1 nM; IC50 [7]: > 1000 nM
29 | COc1cc(N)c(Cl)cc1C(=O)NC1CCN2CCCC1C2 (stereo not drawn) [RENZAPRIDE] | 40.4 | – | – | – | Ki [11]: 5.3 nM; Ki (D(2) dopamine receptor [12]): > 10000 nM
30 | COc1cc(N)c(Cl)cc1C(=O)NC1CC2CCC(C1)N2Cc1ccccc1 (stereo not drawn) | 233 | – | – | – | –
31 | CCN1CCN(C2CC2)CC(NC(=O)c2cc(Br)c(NC)nc2OC)C1 (stereo not drawn) | – | 12.9 | 0.69 | 25 | –
32 | COc1cc(N)c(Cl)cc1C(=O)NC1CN(C)CCN(Cc2ccccc2)C1 (stereo not drawn) | – | – | – | – | IC50 (D(2) dopamine receptor [14]): > 1000 nM; IC50 [15]: 2.07 nM; IC50 [7]: > 1000 nM
33 | CCN1CCN(C)CC(NC(=O)c2[nH]nc3ccccc23)C1 (stereo not drawn) | – | > 1000 | 6.56 | – | –
34 | CCN1CCN(C)C[C@H](NC(=O)c2cc(Br)c(NC)nc2OC)C1 | – | 122 | 1.28 | 47 | IC50 (D(3) dopamine receptor [10]): 14.3 nM; IC50 [16]: > 1000 nM
35 | COc1cc(N)c(Cl)cc1C(=O)NC1CC2CCC(C1)N2C (stereo in doubt) | 48 | – | – | – | –

From ChEMBL document CHEMBL1136809, “Synthesis and structure-affinity relationships of novel N-(1-ethyl-4-methylhexahydro-1,4-diazepin-6-yl)pyridine-3-carboxamides with potent serotonin 5-HT3 and dopamine D2 receptor antagonistic activity” (J Med Chem, 2003)
